# Screening data: PubChem, The Scripps Research Institute Molecular Screening Center
# An excerpt weighted towards active compounds, which were near 2.7% of everything screened.
# PAFAH1B2 FP inh: inhibitors of human PAFAH1B2. P68402. recombinant PAFAH1B2, FP-rhodamine activity probe, fluorescence polarization. inhibition, % at 3.39 µM. 1.2% of 340,000 active. AID 492953;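 active means inhibition above the mean of all tested compounds plus 3 SD, cut at about 24% in these data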;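 further: 0% = enzyme with DMSO and 100% = wells lacking PAFAH1B2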
# Target sequence (P68402 whole entry, looked up): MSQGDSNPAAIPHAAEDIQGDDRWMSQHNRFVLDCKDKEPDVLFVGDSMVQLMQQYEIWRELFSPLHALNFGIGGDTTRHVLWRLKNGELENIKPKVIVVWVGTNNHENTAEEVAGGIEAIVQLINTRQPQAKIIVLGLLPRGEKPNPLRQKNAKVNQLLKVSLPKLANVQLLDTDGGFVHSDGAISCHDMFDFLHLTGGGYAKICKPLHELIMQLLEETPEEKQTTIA
# pPAFAH inh: inhibitors of human plasma PAF acetylhydrolase (pPAFAH); 1.5% of 330,000 active; recombinant pPAFAH, FP-rhodamine probe fluorescence polarization; inhibition, % at 3.39 µM; AID 463082;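 active means inhibition above the mean inhibition across the screen plus 3 SD, cut at about 25% in these data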;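 further: inhibitors block binding of the rhodamine activity-based probe so polarization drops; 0% = enzyme with DMSO and 100% = wells lacking pPAFAH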
# ARFGAP1 inhibitor: rat ARFGAP1 inhibition. Arfgap1-stimulated ARF1 GTP hydrolysis, GDP FP detection. inhibition, % at 16.5 µM. 0.26% of 360,000 active. AID 651572;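 active means inhibition above a per-plate limit, mean inhibition of low control wells plus 3 SD, cut at about 25% in these data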;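 further: 0% = DMSO wells with enzyme and 100% = wells lacking Arfgap1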
# Target sequence (Q62848 1-136 limits assumed): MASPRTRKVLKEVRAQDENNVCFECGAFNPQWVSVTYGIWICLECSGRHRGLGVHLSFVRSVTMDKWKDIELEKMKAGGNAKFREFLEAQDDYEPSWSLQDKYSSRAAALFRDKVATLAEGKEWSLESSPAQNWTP
#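 Assay system: Rat Arfgap1 GAP domain (His6, aa 1-136), purified enzyme | Buffer or medium: HEPES 25 mM pH 7.5, NaCl 150 mM, MgCl2, DTT | Schedule: GTP hydrolysis reaction 2 h at 25 °C | Signal: FP of antibody-bound GDP Alexa 633 tracer, ex 620/em 688 nm | Measure: Percent inhibition of Arfgap1-stimulated GTP hydrolysis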
# PAFAH2 FP inh: inhibitors of human PAFAH2. Q99487. recombinant PAFAH2, FP-rhodamine activity probe, fluorescence polarization. inhibition, % at 3.39 µM. 0.99% of 340,000 active;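 active means inhibition above the mean over all tested compounds plus 3 SD, cut at about 30% in these data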;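 further: inhibitors block probe labeling of enzyme so polarization drops; 0% = enzyme with DMSO and 100% = wells lacking PAFAH2 protein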
# ASAP1 inh: blocks human ASAP1-stimulated Arf1 GTP hydrolysis; Q9ULH1; GDP FP detection; inhibition, % at 16.5 µM; 0.19% of 360,000 active; AID 624377; in the data active means inhibition above about 25%;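 further: 0% = vehicle with enzyme and substrate and 100% = no enzyme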
# PAFAH1B3 inh: inhibitors of human PAFAH1B3 | recombinant PAFAH1B3, FP-rhodamine probe, fluorescence polarization | 0.28% of 340,000 active | inhibition, % at 3.39 µM | Q15102;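 active means inhibition above the screen-wide average of all tested compounds plus 3 SD, cut at about 25% in these data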;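 further: 0% = enzyme with DMSO only and 100% = wells lacking PAFAH1B3 protein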
# Target sequence (Q15102 whole entry, looked up): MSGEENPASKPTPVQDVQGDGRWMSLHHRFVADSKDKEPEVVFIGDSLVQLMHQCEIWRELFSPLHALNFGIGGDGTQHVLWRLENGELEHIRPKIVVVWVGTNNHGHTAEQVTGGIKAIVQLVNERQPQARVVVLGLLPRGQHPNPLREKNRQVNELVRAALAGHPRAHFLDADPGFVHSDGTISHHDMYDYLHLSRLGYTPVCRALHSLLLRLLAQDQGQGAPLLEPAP
# * marks the source's active call; other numbers are inactive results; . = not tested or not shown.
SMILES,PAFAH1B2 FP inh,pPAFAH inh,ARFGAP1 inhibitor,PAFAH2 FP inh,ASAP1 inh,PAFAH1B3 inh
CN(C)/C=C1\C=C2C(=O)c3ccccc3N2C1=O,28.0*,2.4,-0.9,36.1*,0.2,29.5*
COc1ccc(NS(=O)(=O)c2ccc(Cl)c(NC(=O)c3cccnc3Cl)c2)cc1,2.0,29.6*,-4.1,5.1,12.8,0.0
CCN(C(=O)CSc1nnc2c3ccccc3n(CC)c2n1)C1CCS(=O)(=O)C1 (stereo not given),-2.8,1.8,5.5,0.3,-0.4,6.3
Cc1[nH]nc2c1C(c1ccc(F)cc1)N(Cc1ccccc1)C2=O (stereo not given),.,.,2.0,.,-2.3,.
COC(=O)c1cc(S(=O)(=O)NCC2CCN(C(=O)C(=O)c3cccs3)CC2)cs1,.,.,-3.4,.,6.9,.
Cc1cc(C(=O)N2CCc3ccccc3C2)n[nH]1,3.2,2.7,-6.7,-8.2,-2.2,-1.3
CC[C@]12c3[nH]c4cc(CCC(=O)N(C)C)ccc4c3CCN1C(=O)[C@@H](CC(=O)NC/C=C(\C)CCC=C(C)C)C[C@@H]2C(=O)N1CCN(C(=O)C2CC2)CC1,1.6,29.1*,-1.6,-4.7,-2.6,9.5
CSc1ccc(S(=O)(=O)NCc2ccc(Cl)cc2Cl)cc1,29.2*,-0.8,7.8,1.1,19.6,3.9
Clc1ccc(N2CCN(/N=C/c3ccncc3)CC2)cc1,26.9*,5.4,-4.6,4.2,-10.2,1.1
N#CC(C(=S)Nc1ccccc1)c1nc2ccccc2[nH]1 (stereo not given),3.7,7.9,5.4,16.1,-11.3,-0.9
O=C(N/N=C/c1ccncc1)c1cc([N+](=O)[O-])cc([N+](=O)[O-])c1O,2.7,32.2*,2.7,-5.1,2.9,14.5
CCS(=O)(=O)c1ccc(O)c(NC(=O)/C=C/c2ccc(Cl)cc2)c1,-4.1,28.1*,7.9,65.6*,-11.0,3.7
Cc1ccc(NS(=O)(=O)c2ccc(NC(=O)CSc3ccc(Cl)cc3)cc2)c(C)c1,18.1,33.4*,5.2,-6.9,10.9,9.1
CCC[C@@H]1CCCO[C@@](C(=O)NCc2ccccn2)(C(F)(F)F)C1,30.1*,0.8,-4.1,8.8,3.3,8.7
Cc1ccc(S(=O)(=O)N2Cc3ccccc3CC2C(=O)Nc2ccc3c(c2)OCO3)cc1 (stereo not given),-1.4,28.2*,-5.7,0.5,8.4,-2.7
Cc1cccc2nc(-c3cccc(NC(=O)Cc4ccccc4)c3)cn12,-1.1,9.2,7.0,2.4,-6.0,4.7
Cc1c(C(=O)OCC(=O)N(C)Cc2ccc(Cl)cc2)oc2ccccc12,1.9,0.9,-10.5,8.1,-8.3,-2.8
O=C(Cc1c[nH]c2ccccc12)Nc1ccc(Nc2cccnc2)cc1,.,.,6.8,.,-2.9,.
Cc1ccc(N=C2S/C(=C\c3cn(CC(=O)O)c4ccccc34)C(=O)N2C)cc1,4.8,25.8*,-16.0,8.5,-9.9,17.2
C[C@H](O)[C@@H]1CN2CCc3ccc(-c4ccc5c(c4)OCO5)cc3[C@@H]2C[C@@H]1N(C)C(=O)c1cccc(Cl)c1,.,.,-6.7,.,3.8,.
CN(C)C(=O)CCc1ccc2c3c([nH]c2c1)[C@]1(C)[C@@H](C(=O)N2CCOCC2)C[C@H](CC(=O)NCC24CC5CC(CC(C5)C2)C4)C(=O)N1CC3,3.2,14.5,6.6,2.4,-5.7,3.4
CCOC(=O)C1CCCN(CCC(=O)Nc2cc(C)ccc2C)C1 (stereo not given),1.0,-1.6,0.7,-5.7,17.1,-4.4
N#C/C(=C/c1ccc(N2CCCC2)c([N+](=O)[O-])c1)c1nc2ccccc2[nH]1,4.3,3.8,-13.5,5.1,2.1,4.0
CC(C)(C)NC(=O)NC(=O)CSc1ccc(S(=O)(=O)N2CCCCC2)cn1,26.9*,-0.1,-5.5,9.3,-17.4,2.1
CC(OC(=O)CCN=C1NS(=O)(=O)c2ccccc21)C(=O)N(C)c1ccccc1 (stereo not given),1.1,-1.3,9.9,-4.7,-2.4,11.7
SMILES,PAFAH1B2 FP inh,pPAFAH inh,ARFGAP1 inhibitor,PAFAH2 FP inh,ASAP1 inh,PAFAH1B3 inh
COc1cccc(OC)c1C(=O)OCC(=O)NCc1ccco1,7.0,1.5,1.6,-2.1,-1.2,4.0
Cc1cc(C)c2c(c1)C1C=CCC1C(c1ccc(S(=O)(=O)N3CCOCC3)cc1)N2 (stereo not given),3.6,1.9,9.1,2.4,0.6,2.3
Cc1cc2nc(SCC(=O)N(C)C)c3c(c2cc1C)CCCC3,-4.8,30.8*,-2.5,5.4,-0.9,0.3
COc1ccc(C(=O)N2C=Cc3ccccc3C2C(N)=O)cc1 (stereo not given),.,.,2.5,.,-6.4,.
CC(C)C[C@H]1COc2cccc(F)c2S(=O)(=O)N1,.,.,-2.3,.,8.6,.
O=C1CCCCC1Nc1ccc2ccccc2c1 (stereo not given),1.0,.,5.0,3.9,-6.9,2.1
Oc1c(I)cc(I)c2cccnc12,8.4,33.0*,10.6,6.9,-3.2,10.2
COC(=O)C1=C(C)N(Cc2cccc(C(F)(F)F)c2)C(=NCC2CC2)NC1c1ccccc1C(F)(F)F (stereo not given),.,.,3.7,.,-2.0,.
Cc1nc2cc[nH]n2c(=O)c1CCc1ccccc1,.,.,-0.9,.,-1.4,.
O=C(NC(NC(=S)Nc1ccc(Cl)cc1Cl)C(Cl)(Cl)Cl)c1cccc([N+](=O)[O-])c1 (stereo not given),-13.0,-48.6,-10.9,-43.3,6.6,-17.8
Cc1cc(OC(C)C(=O)NCCc2c[nH]c3ccccc23)c2c(C)cc(=O)oc2c1 (stereo not given),22.4,4.3,-8.1,-2.5,4.2,1.4
Cc1ccc2nc(CSc3nc(C)cc(C)c3C#N)[nH]c2c1,4.9,26.4*,8.5,-3.1,0.0,3.9
NC(=O)c1sc2nc3c(c(-c4ccc(Cl)cc4)c2c1N)CCCC3,3.6,29.6*,-7.3,7.0,12.1,7.2
Cc1ccc(Nc2ccc(C(=O)O)cc2N)cc1,.,28.4*,8.5,.,3.4,.
CCCCNC(=O)Oc1c(Br)cc2sc(=O)oc2c1Br,.,52.4*,.,.,.,.
Cc1ccc(C2=C(O)C(=O)C(c3ccc(C)cc3)=C(O)C2=O)cc1,40.5*,.,-9.4,62.7*,-3.8,65.1*
O=C(C(=O)N1CCC(CNC(=O)c2sc3ccccc3c2Cl)CC1)c1cccs1,.,.,6.8,.,13.3,.
O=C(N/N=C/c1ccc(F)cc1)c1cc(-c2ccco2)nc2ccccc12,-1.9,30.4*,-1.8,5.2,-1.3,13.0
O=C(NCCCn1ccnc1)Nc1ccc2c(c1)OCO2,-1.8,-4.8,4.6,-12.0,3.9,1.8
O=C(COC(=O)/C=C/c1cccc(Br)c1)Nc1ccc(Cl)cn1,.,.,2.0,.,4.9,.
O=C(c1cccc(S(=O)(=O)NCc2ccccc2)c1)N1CCN(Cc2ccccc2)CC1,68.5*,27.2*,-5.3,2.6,-3.8,3.6
CCc1ccccc1NC(=O)C1CCCN(S(=O)(=O)c2ccc3c(c2)CC(C)N3C(C)=O)C1 (stereo not given),2.6,3.4,12.6,-0.7,5.4,3.3
COc1ccc(C(=O)NNC2CC(=O)N(Cc3ccc(Cl)cc3)C2=O)cc1OC (stereo not given),3.5,33.0*,15.8,5.3,-0.1,4.9
CC(=O)N1N=C(c2ccc3ccccc3c2)OC1(C)C,-0.5,4.5,6.7,3.1,-4.3,-0.7
Cc1ccc(CNC(=O)COc2ccc(S(=O)(=O)N3CCOCC3)cc2)cc1,2.5,28.4*,3.1,-5.1,-10.1,4.2
